Published values from different studies.
Protocols differ between the studies behind these lines.
Matrix: plasma

SMILES | host | route | dose | setting | half-life [h]
CONC(=O)c1cccc2c1cc(C)n2-c1nc2c(c(NCc3ccccc3)n1)CCCN2 | male Sprague-Dawley rat | oral | 10 mg/kg | single dose | 1.15
CNS(=O)(=O)c1ccc(Nc2ncc(C(F)(F)F)c(N3CCC(C)(O)CC3)n2)c(C)c1 | rat | intravenous | 2 mg/kg | – | 0.7
CNC(=O)c1cc(Oc2ccc(NC(=O)Nc3ccc(Cl)c(C(F)(F)F)c3)cc2)ccn1 | male Sprague-Dawley rat | oral | 100 mg/kg | single dose | 13.8
CCN(CC)Cc1ccc2cc(COC(=O)Nc3ccc(C(=O)NO)cc3)ccc2c1 | male Sprague-Dawley rat | oral | 10 mg/kg | – | 19.7
NCCOCC(=O)N1CCC[C@H](C(=O)NCc2nc(-c3ccc(C(F)(F)F)cc3)cs2)C1 | male Sprague-Dawley rat | intravenous | 1 mg/kg | – | 4.4
CNS(=O)(=O)c1ccc(Nc2ncc(C(F)(F)F)c([C@H]3CC[C@@](C)(O)CC3)n2)c(C)c1 | rat | intravenous | 2 mg/kg | – | 1.3
COc1nc(-c2cccc(-c3ccccc3)c2C)ccc1CNCCNC(=O)CCCCCCCCCCC(=O)N1CCN(CCNC(=O)c2cc3c(=O)n4cccc(C)c4nc3n(CCc3cccs3)c2=N)CC1 | male Sprague-Dawley rat | intraperitoneal | 4 mg/kg | – | 4.7
Cc1nc(Nc2ncc(C(=O)Nc3c(C)cccc3Cl)s2)cc(N2CC[C@@H](N)C2)n1 | male Sprague-Dawley rat | intravenous | 1 mg/kg | – | 2.8
CC(C)(N)COCC(=O)N1CCC[C@H](C(=O)NCc2nc(-c3ccc(C(F)(F)F)cc3)cs2)C1 | male Sprague-Dawley rat | intravenous | 1 mg/kg | – | 7.2
C[C@H]1Oc2cc(cnc2N)-c2c(nn(C)c2C#N)CN(C)C(=O)c2ccc(F)cc21 | male Sprague-Dawley rat | oral | 5 mg/kg | single dose | 5
CNS(=O)(=O)c1ccc(Nc2ncc3cc(Cl)c(=O)n(C4CCCC4)c3n2)c(C)c1 | rat | intravenous | 2 mg/kg | – | 1.2
CCCCC(=O)Nc1ccc(-c2ccc3ncn(CCC)c(=O)c3c2)cn1 | male rat | intravenous | 2.5 mg/kg | – | 0.582
CCOCC(=O)N1CCC[C@H](C(=O)NCc2nc(-c3ccc(C#N)nc3)cs2)C1 | male Sprague-Dawley rat | intravenous | 1 mg/kg | – | 1.8
Cc1cc(S(=O)(=O)N[C@]2(C)C[C@H](N3CCN(CC4CCN(c5ccc6c(c5F)n(C)c(=O)n6C5CCC(=O)NC5=O)CC4)CC3)C2)ccc1Nc1ncc(C(F)(F)F)c(N2CCC[C@](C)(O)C2)n1 (some centres unmarked) | rat | intravenous | 2 mg/kg | – | 4.1
